Assay results: ChEMBL document CHEMBL3774373, “Activity and Predicted Nephrotoxicity of Synthetic Antibiotics Based on Polymyxin B” (J Med Chem, 2016)
Values after ≈ are worked out from the molar mass of the structure shown. Bridge positions count the residues as written; N and C are the ends. Square brackets hold non-standard residues; d marks the D form. Peptide text beside a SMILES is read from it. * marks the point of attachment. ξ: configuration not given here. Bip = N[C@@H](Cc1ccc(-c2ccccc2)cc1)C(=O)O; dBip = N[C@H](Cc1ccc(-c2ccccc2)cc1)C(=O)O; Phe(4-NH2) = Nc1ccc(C[C@H](N)C(=O)O)cc1; ξGly(octyl) = CCCCCCCCC(N)C(=O)O; dDab = NCC[C@@H](N)C(=O)O; hSer = N[C@@H](CCO)C(=O)O; Octanoyl = CCCCCCCC(=O)*; Dab = NCC[C@H](N)C(=O)O

Key:
Klebsiella pneumoniae [1] = assay: Antibacterial activity against clinical isolate carbapenem and polymyxin resistant Klebsiella pneumoniae 138-16357-20362 after 18 hrs by 2 fold serial dilution method; assay type: functional; settings: 138-16357-20362, 18 h
Summary of the method: (§1)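 Polymyxin-resistant clinical isolates were grown overnight at 37 °C in NB or MHB with shaking, diluted 50-fold in MHB and grown 1.5–3 h to mid-log phase. The inoculum was 5×10^5 CFU/mL. Compounds were 2-fold broth serial dilutions, final 32 to 0.015 μg/mL; the polymyxin controls ran 128–0.06 μg/mL. The MIC was the lowest concentration with no visible growth after 18 h at 37 °C.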

Staphylococcus aureus = assay: microbe, parasite or virus in culture; settings: ATCC 25923, 18 h
Klebsiella pneumoniae [2] = assay: Antibacterial activity against Klebsiella pneumoniae ATCC BAA-2146 expressing NDM-1 after 18 hrs by 2 fold serial dilution method; assay type: functional; settings: ATCC BAA-2146, 18 h
Summary of the method: (§2)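 Overnight cultures at 37 °C in nutrient or Mueller Hinton broth with shaking were diluted 50-fold in MHB and grown 1.5–3 h to mid-log phase. The inoculum was 5×10^5 CFU/mL in MHB. Compounds were 2-fold serially diluted, final 32 to 0.015 μg/mL. After 18 h at 37 °C, the MIC was read visually as the lowest concentration with no visible growth.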

Klebsiella pneumoniae [3] = assay: Antibacterial activity against Klebsiella pneumoniae ATCC 13883 after 18 hrs by 2 fold serial dilution method; assay type: functional; settings: ATCC 13883, 18 h
Summary of the method: (§3)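 Overnight cultures in nutrient or Mueller Hinton broth at 37 °C with shaking, diluted 50-fold into fresh MHB and grown 1.5–3 h to mid-log. Inoculum 5×10^5 CFU/mL in 2-fold serial dilutions, final range 32 to 0.015 μg/mL. MIC read visually after 18 h at 37 °C as the lowest concentration with no visible growth.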

Pseudomonas aeruginosa [4] = assay: Antibacterial activity against Pseudomonas aeruginosa ATCC 27853 after 18 hrs by 2 fold serial dilution method; assay type: functional; settings: ATCC 27853, 18 h; summary of the method: as §3
Klebsiella pneumoniae [5] = assay: Antibacterial activity against multidrug resistant Klebsiella pneumoniae ATCC 700603 after 18 hrs by 2 fold serial dilution method; assay type: functional; settings: Klebsiella pneumoniae, 700603, 18 h; summary of the method: as §2
[6] = Cytotoxicity against human HepG2 cells after 24 hrs by resazurin assay; assay type: cell-based; settings: HepG2 cells
Klebsiella pneumoniae [7] = assay: Antibacterial activity against clinical isolate carbapenem and polymyxin resistant Klebsiella pneumoniae Koprana 100650661:1 after 18 hrs by 2 fold serial dilution method; assay type: functional; settings: Koprana 100650661:1, 18 h; summary of the method: as §1
Escherichia coli = assay: Antibacterial activity against Escherichia coli ATCC 25922 after 18 hrs by 2 fold serial dilution method; assay type: functional; settings: ATCC 25922, 18 h; summary of the method: as §3
Pseudomonas aeruginosa [8] = assay: Antibacterial activity against clinical isolate polymyxin resistant Pseudomonas aeruginosa FADDI-PA070 after 18 hrs by 2 fold serial dilution method; assay type: functional; settings: FADDI-PA070, 18 h; summary of the method: as §1
Acinetobacter baumannii [9] = assay: Antibacterial activity against Acinetobacter baumannii ATCC 19606 after 18 hrs by 2 fold serial dilution method; assay type: functional; settings: ATCC 19606, 18 h; summary of the method: as §3
Acinetobacter baumannii [10] = assay: Antibacterial activity against clinical isolate carbapenem and polymyxin resistant Acinetobacter baumannii Ptyela 100734512:2 after 18 hrs by 2 fold serial dilution method; assay type: functional; settings: Ptyela 100734512:2, 18 h; summary of the method: as §1
Pseudomonas aeruginosa [11] = assay: Antibacterial activity against clinical isolate polymyxin resistant Pseudomonas aeruginosa PA9704 after 18 hrs by 2 fold serial dilution method; assay type: functional; settings: PA9704, 18 h; summary of the method: as §1

SMILES | MIC (Klebsiella pneumoniae [1]) [µg/mL] | MIC (Staphylococcus aureus) [µg/mL] | MIC (Klebsiella pneumoniae [2]) [µg/mL] | MIC (Klebsiella pneumoniae [3]) [µg/mL] | MIC (Pseudomonas aeruginosa [4]) [µg/mL] | MIC (Klebsiella pneumoniae [5]) [µg/mL] | CC50 at 24 h [6] [µM] | MIC (Klebsiella pneumoniae [7]) [µg/mL] | MIC (Escherichia coli) [µg/mL] | MIC (Pseudomonas aeruginosa [8]) [µg/mL] | MIC (Acinetobacter baumannii [9]) [µg/mL] | MIC (Acinetobacter baumannii [10]) [µg/mL] | MIC (Pseudomonas aeruginosa [11]) [µg/mL]
CCCCCCCC(=O)N[C@@H](CCN)C(=O)N[C@H](C(=O)N[C@@H](CCN)C(=O)N[C@H]1CCNC(=O)[C@H]([C@@H](C)O)NC(=O)[C@H](CCN)NC(=O)[C@H](CCN)NC(=O)[C@H](CC(C)C)NC(=O)[C@@H](Cc2ccc(-c3ccccc3)cc2)NC(=O)[C@H](CCN)NC1=O)[C@@H](C)O (Octanoyl-[Dab]T[Dab][Dab][Dab][dBip]L[Dab][Dab]T; lactam 4-C) | 32 (≈ 25.3 µM) | 8 (≈ 6.32 µM) | 1 (≈ 0.79 µM) | 4 (≈ 3.16 µM) | 1 (≈ 0.79 µM) | 2 (≈ 1.58 µM) | 119 | 32 (≈ 25.3 µM) | 1 (≈ 0.79 µM) | 16 (≈ 12.6 µM) | 0.5 (≈ 0.395 µM) | 8 (≈ 6.32 µM) | 16 (≈ 12.6 µM)
CCCCCCCC(=O)N[C@@H](CCN)C(=O)N[C@H](C(=O)N[C@@H](CCN)C(=O)N[C@H]1CCNC(=O)[C@H]([C@@H](C)O)NC(=O)[C@H](CCN)NC(=O)[C@H](CCNC(=O)[C@@H](N)CCC(=O)O)NC(=O)[C@H](CC(C)C)NC(=O)[C@@H](Cc2ccccc2)NC(=O)[C@H](CCN)NC1=O)[C@@H](C)O (Octanoyl-[Dab]T[Dab][Dab][Dab][dF]L[Dab](Glu)[Dab]T; lactam 4-C) | > 32 | > 32 | 4 (≈ 3.03 µM) | 8 (≈ 6.07 µM) | 8 (≈ 6.07 µM) | 4 (≈ 3.03 µM) | > 300 | > 32 | 1 (≈ 0.758 µM) | > 32 | 4 (≈ 3.03 µM) | > 32 | > 32
CCCCCCCC(=O)N[C@@H](CCN)C(=O)N[C@H](C(=O)N[C@@H](CCN)C(=O)N[C@H]1CCNC(=O)[C@H]([C@@H](C)O)NC(=O)[C@H](CCCNC(=N)N)NC(=O)[C@H](CCN)NC(=O)[C@H](CC(C)C)NC(=O)[C@@H](Cc2ccccc2)NC(=O)[C@H](CCN)NC1=O)[C@@H](C)O (Octanoyl-[Dab]T[Dab][Dab][Dab][dF]L[Dab]RT; lactam 4-C) | > 32 | > 32 | 4 (≈ 3.21 µM) | > 32 | 1 (≈ 0.803 µM) | 8 (≈ 6.42 µM) | > 300 | > 32 | 16 (≈ 12.8 µM) | > 32 | 32 (≈ 25.7 µM) | > 32 | > 32
CCCCCCCC(=O)N[C@@H](CCN)C(=O)N[C@H](C(=O)N[C@@H](CCN)C(=O)N[C@H]1CCNC(=O)[C@H]([C@@H](C)O)NC(=O)[C@H](CCNC(=O)[C@@H](N)CCC(=O)O)NC(=O)[C@H](CCN)NC(=O)[C@H](CC(C)C)NC(=O)[C@@H](Cc2ccccc2)NC(=O)[C@H](CCN)NC1=O)[C@@H](C)O (Octanoyl-[Dab]T[Dab][Dab][Dab][dF]L[Dab][Dab](Glu)T; lactam 4-C) | > 32 | > 32 | 4 (≈ 3.03 µM) | 16 (≈ 12.1 µM) | 8 (≈ 6.07 µM) | 4 (≈ 3.03 µM) | > 300 | > 32 | 4 (≈ 3.03 µM) | > 32 | 16 (≈ 12.1 µM) | > 32 | > 32
CCCCCCCC(=O)N[C@@H](CCN)C(=O)N[C@H](C(=O)N[C@@H](CCN)C(=O)N[C@H]1CCNC(=O)[C@H]([C@@H](C)O)NC(=O)[C@H](Cc2ccc(N)cc2)NC(=O)[C@H](CCN)NC(=O)[C@H](CC(C)C)NC(=O)[C@@H](Cc2ccccc2)NC(=O)[C@H](CCN)NC1=O)[C@@H](C)O (Octanoyl-[Dab]T[Dab][Dab][Dab][dF]L[Dab][Phe(4-NH2)]T; lactam 4-C) | > 32 | > 32 | 16 (≈ 12.8 µM) | > 32 | 32 (≈ 25.6 µM) | 16 (≈ 12.8 µM) | > 300 | > 32 | 16 (≈ 12.8 µM) | > 32 | > 32 | > 32 | > 32
CCCCCCCC(=O)N[C@@H](CCN)C(=O)N[C@H](C(=O)N[C@@H](CCN)C(=O)N[C@H]1CCNC(=O)[C@H]([C@@H](C)O)NC(=O)[C@H](CCN)NC(=O)[C@H](CCO)NC(=O)[C@H](CC(C)C)NC(=O)[C@@H](Cc2ccccc2)NC(=O)[C@H](CCN)NC1=O)[C@@H](C)O (Octanoyl-[Dab]T[Dab][Dab][Dab][dF]L[hSer][Dab]T; lactam 4-C) | > 32 | > 32 | 2 (≈ 1.68 µM) | > 32 | 4 (≈ 3.36 µM) | 2 (≈ 1.68 µM) | > 300 | > 32 | 1 (≈ 0.84 µM) | > 32 | 8 (≈ 6.72 µM) | > 32 | > 32
CCCCCCCC(=O)N[C@@H](CCN)C(=O)N[C@H](C(=O)N[C@@H](CCN)C(=O)N[C@H]1CCNC(=O)[C@H]([C@@H](C)O)NC(=O)[C@H](CCN)NC(=O)[C@H](CCN)NC(=O)[C@H](Cc2ccc(-c3ccccc3)cc2)NC(=O)[C@@H](Cc2ccccc2)NC(=O)[C@H](CCN)NC1=O)[C@@H](C)O (Octanoyl-[Dab]T[Dab][Dab][Dab][dF][Bip][Dab][Dab]T; lactam 4-C) | > 32 | 8 (≈ 6.16 µM) | 1 (≈ 0.769 µM) | 4 (≈ 3.08 µM) | 2 (≈ 1.54 µM) | 2 (≈ 1.54 µM) | 117 | 32 (≈ 24.6 µM) | 1 (≈ 0.769 µM) | 16 (≈ 12.3 µM) | 1 (≈ 0.769 µM) | 32 (≈ 24.6 µM) | 16 (≈ 12.3 µM)
CCCCCCCCC1NC(=O)[C@@H](Cc2ccccc2)NC(=O)[C@H](CCN)NC(=O)[C@@H](NC(=O)[C@H](CCN)NC(=O)[C@@H](NC(=O)[C@H](CCN)NC(=O)CCCCCCC)[C@@H](C)O)CCNC(=O)[C@H]([C@@H](C)O)NC(=O)[C@H](CCN)NC(=O)[C@H](CCN)NC1=O (stereo partly drawn) (Octanoyl-[Dab]T[Dab][Dab][Dab][dF][ξGly(octyl)][Dab][Dab]T; lactam 4-C) | 32 (≈ 25.7 µM) | 8 (≈ 6.42 µM) | 1 (≈ 0.803 µM) | 2 (≈ 1.61 µM) | 2 (≈ 1.61 µM) | 2 (≈ 1.61 µM) | 116 | 32 (≈ 25.7 µM) | 1 (≈ 0.803 µM) | 16 (≈ 12.8 µM) | 1 (≈ 0.803 µM) | 8 (≈ 6.42 µM) | 8 (≈ 6.42 µM)
CCCCCCCCC1NC(=O)[C@H](CCN)NC(=O)[C@@H](NC(=O)[C@H](CCN)NC(=O)[C@@H](NC(=O)[C@H](CCN)NC(=O)CCCCCCC)[C@@H](C)O)CCNC(=O)[C@H]([C@@H](C)O)NC(=O)[C@H](CCN)NC(=O)[C@H](CCN)NC(=O)[C@H](CC(C)C)NC1=O (stereo partly drawn) (Octanoyl-[Dab]T[Dab][Dab][Dab][ξGly(octyl)]L[Dab][Dab]T; lactam 4-C) | 16 (≈ 13.2 µM) | 16 (≈ 13.2 µM) | 1 (≈ 0.825 µM) | 2 (≈ 1.65 µM) | 2 (≈ 1.65 µM) | 1 (≈ 0.825 µM) | 254 | 16 (≈ 13.2 µM) | 2 (≈ 1.65 µM) | 4 (≈ 3.3 µM) | 1 (≈ 0.825 µM) | 16 (≈ 13.2 µM) | 8 (≈ 6.6 µM)
CCCCCCCC(=O)N[C@@H](CCN)C(=O)N[C@H](C(=O)N[C@@H](CCN)C(=O)N[C@H]1CCNC(=O)[C@H]([C@@H](C)O)NC(=O)[C@H](CCN)NC(=O)[C@H](CCN)NC(=O)[C@H](CC(C)C)NC(=O)[C@@H](Cc2ccccc2)NC(=O)[C@H](CCO)NC1=O)[C@@H](C)O (Octanoyl-[Dab]T[Dab][Dab][hSer][dF]L[Dab][Dab]T; lactam 4-C) | > 32 | > 32 | 32 (≈ 26.9 µM) | > 32 | > 32 | > 32 | > 300 | > 32 | 16 (≈ 13.4 µM) | > 32 | > 32 | > 32 | > 32
CCCCCCCC(=O)N[C@@H](CCN)C(=O)N[C@H](C(=O)N[C@H](CCN)C(=O)N[C@H]1CCNC(=O)[C@H]([C@@H](C)O)NC(=O)[C@H](CCN)NC(=O)[C@H](CCN)NC(=O)[C@H](CC(C)C)NC(=O)[C@@H](Cc2ccccc2)NC(=O)[C@H](CCN)NC1=O)[C@@H](C)O (Octanoyl-[Dab]T[dDab][Dab][Dab][dF]L[Dab][Dab]T; lactam 4-C) | > 32 | > 32 | 4 (≈ 3.36 µM) | 0.5 (≈ 0.42 µM) | 2 (≈ 1.68 µM) | 1 (≈ 0.841 µM) | > 300 | > 32 | 4 (≈ 3.36 µM) | > 32 | 1 (≈ 0.841 µM) | > 32 | 32 (≈ 26.9 µM)
